Measurements published in ChEMBL document CHEMBL4354819, “Discovery of Novel Small Molecule Dual Inhibitors Targeting Toll-Like Receptors 7 and 8” (J Med Chem, 2019).
Active and inactive are the calls of the source. No cut-off for these calls is given here.

Experiments:
[1] = target: Toll-like receptor 7 (Mus musculus) (UniProt P58681); experiment: Inhibition of endogenous mouse TLR7 in mouse RAW264.7 cells assessed as resiquimod-induced NO production at 1.25 uM incubated for 18 to 24 hrs
[2] = target: T1, Toll-like receptor 9 (Homo sapiens) (UniProt Q9NR96); experiment: Inhibition of human TLR9 expressed in HEK293 cells assessed as reduction in ODN-2006-induced NFkappaB production at 1.5 uM incubated for 16 hrs by quanti-blue SEAP assay; assay type: cell-based
T1 sequence (whole entry): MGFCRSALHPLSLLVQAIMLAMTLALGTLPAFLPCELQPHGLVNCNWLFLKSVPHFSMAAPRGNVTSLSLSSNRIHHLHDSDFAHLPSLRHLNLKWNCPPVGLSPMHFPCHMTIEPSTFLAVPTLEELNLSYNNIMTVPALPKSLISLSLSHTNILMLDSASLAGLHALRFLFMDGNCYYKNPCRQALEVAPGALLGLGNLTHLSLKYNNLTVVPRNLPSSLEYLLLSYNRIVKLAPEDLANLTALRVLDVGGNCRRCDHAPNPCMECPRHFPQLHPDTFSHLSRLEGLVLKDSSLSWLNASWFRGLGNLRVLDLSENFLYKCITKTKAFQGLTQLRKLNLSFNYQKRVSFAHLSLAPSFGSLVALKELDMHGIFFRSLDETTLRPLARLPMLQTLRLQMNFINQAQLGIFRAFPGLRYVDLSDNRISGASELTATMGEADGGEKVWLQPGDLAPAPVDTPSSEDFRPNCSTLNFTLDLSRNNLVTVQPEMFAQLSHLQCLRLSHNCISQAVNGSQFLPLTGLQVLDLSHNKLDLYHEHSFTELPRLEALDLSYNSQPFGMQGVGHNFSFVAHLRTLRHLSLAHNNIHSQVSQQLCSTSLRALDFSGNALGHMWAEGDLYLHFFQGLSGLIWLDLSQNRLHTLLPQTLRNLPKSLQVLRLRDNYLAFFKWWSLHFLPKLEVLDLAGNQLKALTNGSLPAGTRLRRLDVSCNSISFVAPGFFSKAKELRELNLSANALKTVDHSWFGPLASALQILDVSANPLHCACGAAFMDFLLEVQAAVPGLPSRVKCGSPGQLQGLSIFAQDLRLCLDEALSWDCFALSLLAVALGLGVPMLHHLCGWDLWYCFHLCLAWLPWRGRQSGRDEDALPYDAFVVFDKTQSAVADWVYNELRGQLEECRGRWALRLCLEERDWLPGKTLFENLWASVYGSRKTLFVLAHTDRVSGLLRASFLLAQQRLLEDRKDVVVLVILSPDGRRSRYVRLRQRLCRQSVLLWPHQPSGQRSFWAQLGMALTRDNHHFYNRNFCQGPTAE
Procedure, shortened: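 Selectivity panel in stably transfected HEK 293-Blue cells, each overexpressing one human TLR with an inducible SEAP reporter. Agonists: Pam3CSK4 (TLR1/2), Pam2CSK4 (TLR2/6), poly(I:C) (TLR3), LPS (TLR4), R848 (TLR7/8), ODN 2006 (TLR9). Cells were exposed to compound for 16 h. Activity = (raw − untreated)/(ligand + solvent − untreated), with ligand + solvent set as 100%.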

Toll-like receptor 7 (Mus musculus), sequence (P58681 whole entry, looked up): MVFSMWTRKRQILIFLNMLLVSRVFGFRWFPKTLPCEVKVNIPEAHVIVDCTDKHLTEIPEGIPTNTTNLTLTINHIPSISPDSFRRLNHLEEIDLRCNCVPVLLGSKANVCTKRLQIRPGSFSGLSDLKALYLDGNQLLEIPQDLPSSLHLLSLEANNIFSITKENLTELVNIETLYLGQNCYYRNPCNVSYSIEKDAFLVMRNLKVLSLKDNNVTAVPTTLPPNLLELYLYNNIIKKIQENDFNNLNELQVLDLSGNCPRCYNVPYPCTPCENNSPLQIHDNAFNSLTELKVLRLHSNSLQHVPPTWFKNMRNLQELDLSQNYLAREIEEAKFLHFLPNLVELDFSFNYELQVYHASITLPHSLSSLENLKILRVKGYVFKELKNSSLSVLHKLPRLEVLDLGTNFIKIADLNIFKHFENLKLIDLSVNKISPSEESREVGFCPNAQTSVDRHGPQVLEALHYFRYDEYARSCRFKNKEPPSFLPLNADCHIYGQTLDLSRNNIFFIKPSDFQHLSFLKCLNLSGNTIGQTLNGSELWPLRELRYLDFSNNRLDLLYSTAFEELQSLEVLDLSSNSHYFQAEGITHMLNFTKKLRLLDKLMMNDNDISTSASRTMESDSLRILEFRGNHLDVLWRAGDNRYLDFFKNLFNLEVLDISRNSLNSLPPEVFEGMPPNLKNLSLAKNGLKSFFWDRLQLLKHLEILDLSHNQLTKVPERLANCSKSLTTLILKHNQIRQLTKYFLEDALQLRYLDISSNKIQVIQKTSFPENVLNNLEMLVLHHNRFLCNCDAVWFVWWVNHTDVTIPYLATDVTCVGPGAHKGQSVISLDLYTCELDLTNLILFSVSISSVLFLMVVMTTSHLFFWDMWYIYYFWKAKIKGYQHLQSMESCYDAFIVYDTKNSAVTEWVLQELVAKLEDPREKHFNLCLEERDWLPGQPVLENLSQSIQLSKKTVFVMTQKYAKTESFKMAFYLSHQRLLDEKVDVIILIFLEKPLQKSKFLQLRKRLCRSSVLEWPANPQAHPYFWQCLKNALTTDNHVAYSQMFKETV

inhibition [1] | inhibition [2] | Compound
inactive |  | O=C(Nc1ccc(Oc2cc(C(F)(F)F)cc(C(F)(F)F)c2)cc1)c1c(F)cccc1I
 | inactive | O=C(Nc1ccc(Oc2cc(C(F)(F)F)cc(C(F)(F)F)c2)cc1)c1c(F)cccc1Cl
